Key:
[1] = test system: Hepatocyte; assay: Hepatoprotective activity in ddY mouse hepatocytes assessed as inhibition of D-galactosamine-induced cytotoxicity at 30 uM after 44 hrs by MTT assay relative to control; type: functional
Summary of the method: (§1)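 Cells then exposed to D-GalN (2 mM) plus test sample for 44 h. MTT was added for 4 h. Formazan was dissolved in acidic 2-propanol and read at 562 nm (reference 660 nm). Inhibition (%) = (sample − control)/(normal − control) × 100. Values are means ± SEM.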

[2] = test system: Hepatocyte; assay: Hepatoprotective activity in ddY mouse hepatocytes assessed as inhibition of D-galactosamine-induced cytotoxicity at 10 uM after 44 hrs by MTT assay relative to control; type: functional; summary of the method: as §1
[3] = test system: Hepatocyte; assay: Hepatoprotective activity in ddY mouse hepatocytes assessed as inhibition of D-galactosamine-induced cytotoxicity at 100 uM after 44 hrs by MTT assay relative to control; type: functional; summary of the method: as §1
[4] = test system: Hepatocyte; assay: Hepatoprotective activity in ddY mouse hepatocytes assessed as inhibition of D-galactosamine-induced cytotoxicity at 3 uM after 44 hrs by MTT assay relative to control; type: functional; summary of the method: as §1
[5] = test system: Hepatocyte; assay: Hepatoprotective activity in ddY mouse hepatocytes assessed as inhibition of D-galactosamine-induced cytotoxicity after 44 hrs by MTT assay relative to control; type: functional, cell-based; summary of the method: as §1

SMILES | inhibition at 30 µM [1] [%] | inhibition at 10 µM [2] [%] | inhibition at 100 µM [3] [%] | inhibition at 3 µM [4] [%] | IC50 [5] [µM]
C=C(C)[C@@H]1CC[C@](C)(O)[C@H]2CC[C@](C)(O)[C@H]2C1 [GUAIDIOL] | 20.3 | 10.4 | 35.4 | 2.6 | 
C=C(C)C(CCC(C)=O)CC1=C(C)CCC1=O (stereo unspecified) [MANDASSIDIONE] | 14.7 | 7.7 | 21.6 | -0.1 | 
CC1=C[C@H]2[C@H](C(C)C)CC[C@](C)(O)[C@H]2C[C@H]1O | 9.3 | 3.7 | 15.2 | -2.3 | 
CC1(C)C[C@@H]2[C@@H]1CC[C@@]1(C)C[C@]2(O)CC[C@@H]1O | 26.7 | 16.8 | 51.7 | 6.3 | 100
C=C(C)[C@@H]1CC[C@](C)(O)C2=C(C1)[C@](C)(O)CC2=O [CYPERUSOL A1] | 9.5 | 5.6 | 16.5 | 2.2 | 
CC1=CCC(C(C)(C)O)CC1O (stereo unspecified) [SOBREROL] | 15.9 | 8.9 | 23.7 | 5.5 | 
C=C(C)C(CC[C@@H](C)O)CC1=C(C)CCC1=O (stereo partly specified) [CYPERUSOL B2] | -1.4 | 6.5 | 19.9 | 4.4 | 
CC(C)(O)[C@@H]1CC=C(CO)CC1 | 16.7 | 1.7 | 53.3 | -1.5 | 90
CC1(C)CC2[C@H]1CC[C@@]1(C)OC[C@]2(O)CC[C@@H]1O (stereo partly specified) | 24.8 | 14.3 | 36.4 | 12.5 | 
C=C(C)C(CC[C@H](C)O)CC1=C(C)CCC1=O (stereo partly specified) [CYPERUSOL B1] | 22.7 | 20.4 | 34.7 | 3 | 
C=C(C)[C@@H]1CC[C@]2(C)C(=C(C)C(=O)C[C@H]2O)C1 [LIGUCYPERONOL] | 12.6 | 13.9 | 46.7 | 5.5 | 
CC1(C)CC2[C@H]1CC[C@@]1(C)O[C@]2(CO)CC[C@H]1O (stereo partly specified) | 19.9 | 10.4 | 45.9 | 5.7 | 
C=C(C)[C@@H]1CC[C@@H](C)[C@]2(O)CC[C@](C)(O)C(=O)[C@@H]12 [CYPERUSOL D] | 31.9 | 2.6 | 46.1 | -3.6 | 
C=C(C)[C@@H]1CC[C@@]2(C)[C@H](O)CC[C@@](C)(O)[C@@H]2C1 [CYPERUSOL C] | 28.4 | 8.1 | 29.9 | 6.3 | 
CC1(C)C[C@@H]2O[C@@]2(C)CC[C@H]2O[C@]2(C)C[C@@H]2O[C@H]21 | 25.7 | 9.7 | 51.1 | 6.9 | 95
C/C1=C\CC(C)(C)[C@@H](O)[C@H]2C[C@@]2(C)[C@@H](O)CC1 | 37.3 | 16.6 | 54.8 | 5.9 | 70
C=C(C)[C@@H]1CC[C@@H](C)[C@@]2(O)CC(=O)C(C)=C2C1 | 13.5 | -1.1 | 58 | -4.5 | 83
CC1(C)C[C@H]2[C@H]1[C@H]1C[C@@]1(C)[C@H](O)CC[C@]2(C)O [TRICYCLOHUMULADIOL] | 22.1 | 16.1 | 37.7 | 10.9 | 
C=C1C/C=C/C(C)(C)C[C@@H](O)/C(C)=C\C[C@@H]1O | 47.5 | 25.6 | 80.8 | 11.6 | 27
COc1cc(C2Oc3cc([C@H]4Oc5cc(O)cc(O)c5C(=O)[C@@H]4O)ccc3OC2CO)ccc1O (stereo partly specified) [SILIBININ] | 45.2 | 7.7 | 77 | 4.8 | 41
CC1(C)C[C@H](O)[C@]23CC[C@@H](O)[C@@](C)(CC[C@@H]12)C3 [CLOVANEDIOL] | 32.3 | 13.6 | 40.2 | 3.6 | 

Source: ChEMBL document CHEMBL1151166, “Structures of new sesquiterpenes and hepatoprotective constituents from the Egyptian herbal medicine Cyperus longus” (J Nat Prod, 2004)
